Here are results for nine molecules from ChEMBL document CHEMBL1177857, “Functionalized aurones as inducers of NAD(P)H:quinone oxidoreductase 1 that activate AhR/XRE and Nrf2/ARE signaling pathways: synthesis, evaluation and SAR” (Eur J Med Chem, 2010).

Activity calls are given as the source filed them. The rule behind the calls is not given here. Peptide text beside a SMILES is read from it. * marks the point of attachment. Cbz = O=C(OCc1ccccc1)*

Series [1] can be described thus: Transcriptional activation of Nrf2/ARE signaling pathway in mouse Hepa-1c1c7 cells assessed as increase in cellular GSH level at 10 uM after 24 hrs by Ellman's method. The class given is functional, cell-based. Put shortly: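 Hepa1c1c7 cells at 10⁶/plate grown 24 h, then given compound at 10 µM final for 24 h. Pellets extracted with 3% sulfosalicylic acid. Total GSH measured by DTNB recycling (0.6 mM DTNB, 0.2 mM NADPH, GSH reductase) as ΔA412 over 5 min against a GSH standard curve. Values normalized to Bradford protein from a parallel plate; mean ± SEM, n = 3.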

Series [2] concerns the target T1, CYP1A1 (Mus musculus, UniProt P30561).
T1 sequence (P30561 whole entry): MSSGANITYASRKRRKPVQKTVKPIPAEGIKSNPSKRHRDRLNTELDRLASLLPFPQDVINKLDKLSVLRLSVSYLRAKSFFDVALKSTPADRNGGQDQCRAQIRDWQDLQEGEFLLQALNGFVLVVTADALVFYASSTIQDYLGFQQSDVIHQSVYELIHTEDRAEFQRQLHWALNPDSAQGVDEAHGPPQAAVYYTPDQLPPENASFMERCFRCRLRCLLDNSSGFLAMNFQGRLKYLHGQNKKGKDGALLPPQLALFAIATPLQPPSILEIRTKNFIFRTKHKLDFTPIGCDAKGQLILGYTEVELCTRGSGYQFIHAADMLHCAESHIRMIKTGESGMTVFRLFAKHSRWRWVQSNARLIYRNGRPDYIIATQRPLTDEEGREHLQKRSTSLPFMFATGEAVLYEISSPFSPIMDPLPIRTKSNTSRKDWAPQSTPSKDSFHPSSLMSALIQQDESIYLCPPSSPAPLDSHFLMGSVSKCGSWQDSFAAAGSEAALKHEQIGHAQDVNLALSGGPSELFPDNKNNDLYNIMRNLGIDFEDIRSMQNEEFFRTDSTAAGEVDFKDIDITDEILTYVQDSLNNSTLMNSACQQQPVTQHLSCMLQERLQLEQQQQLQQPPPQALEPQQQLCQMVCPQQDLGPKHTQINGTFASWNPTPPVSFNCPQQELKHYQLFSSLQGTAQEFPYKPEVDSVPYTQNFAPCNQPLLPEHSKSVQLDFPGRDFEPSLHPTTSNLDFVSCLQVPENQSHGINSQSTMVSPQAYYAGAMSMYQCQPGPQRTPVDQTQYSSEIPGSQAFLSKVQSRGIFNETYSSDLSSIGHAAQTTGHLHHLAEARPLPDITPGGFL
Put plainly: Induction of Ah receptor in mouse Hepa-1c1c7 cells assessed as induction of CYP1A1 activity at 10 uM after 48 hrs by EROD assay relative to control. The class given is cell-based. As to conditions: probe ethoxyresorufin (EROD), read-out: FC. Put shortly:
(§1)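 Hepa1c1c7 cells at 10⁴/well grown 24 h, then given compound at one fixed concentration for 48 h. After a PBS wash, cells incubated 40 min at 37 °C with 5 µM 7-ethoxyresorufin plus 2 mM salicylamide. Resorufin fluorescence read at ex 530/em 590 nm. Fold induction = (F cells+compound − F blank)/(F control − F blank); mean ± SD, n = 3.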

Series [3] deals with Hepa-1c1c7. Put plainly: Induction of human NQO1 gene expression in mouse Hepa-1c1c7 cells co-transfected with pGL3-ARE at 25 uM after 24 hrs by luciferase reporter gene assay. The class given is functional, cell-based. Put shortly: (§2)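 Hepa1c1c7 cells at about 50% confluency co-transfected with pGL3-ARE firefly luciferase (human NQO1 ARE) and pRL-CMV Renilla as transfection control. After 24 h, cells exposed to compound (10 or 25 µM). Dual luciferase read-out expressed as fold over control; mean ± SD of 3 independent transfections, t-test.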
On the technique in general: Reporter assays use an easily measured gene product as a stand-in for the process of interest.

A short description of series [4]: Induction of NQO1 activity in mouse Hepa-1c1c7 cells at 5 uM after 48 hrs relative to control.
Series [5] in a line: Cytotoxicity against mouse Hepa-1c1c7 cells assessed as cell survival at 5 uM after 48 hrs by MTT assay. To be noted: read-out: Activity. The class given is cell-based. In outline: (§3)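 MTT (0.5 mg/ml) added for 3 h at 37 °C, formazan dissolved in DMSO and read at 590 nm. Survival (%) = (A treated − A blank)/(A untreated − A blank) × 100.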
On the technique in general: Tetrazolium assays rely on reduction of a dye to a coloured formazan, in cell work by metabolically active cells.

Series [6] relates to Hepa-1c1c7. The experiment in a line: Induction of human NQO1 gene expression in mouse Hepa-1c1c7 cells co-transfected with pGL3-ARE at 10 to 25 uM after 24 hrs by luciferase reporter gene assay. The class given is functional, cell-based. In outline: as §2
In series [7] the test system is Hepa-1c1c7. The experiment in a line: Increase of Nrf2 protein level in mouse Hepa-1c1c7 cells at 10 uM for 6 hrs Western blotting relative to control. The class given is functional, cell-based. In outline: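 Hepa1c1c7 cells exposed to compound at 10 µM for 6 h, with MG132 (25 µM) as reference. Lysates made in digitonin/EDTA with protease inhibitors; 50 µg protein run on 15% SDS-PAGE, blotted to nitrocellulose and probed for Nrf2 with β-actin loading control. Bands quantified by densitometry against untreated control, 3 experiments, independent t-test.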

In series [8] the target is T2, Aryl hydrocarbon receptor (Mus musculus, UniProt P30561).
T2 sequence (P30561 whole entry): T1 sequence (P30561 whole entry)
Put plainly: (§4) Induction of Ah receptor in mouse Hepa-1c1c7 cells assessed as induction of CYP1A1 activity at 1 uM after 48 hrs by EROD assay relative to control. The class given is cell-based. To be noted: hepa-1c1c7, 48 h, 1 µM. Put shortly:
as §1

The target of series [9] is NAD(P)H dehydrogenase [quinone] 1 (Homo sapiens) (UniProt P15559). The experiment in a line: Induction of […] NQO1 activity in mutant mouse BPrc1 cells assessed as concentration require for 2 fold induction after 48 hrs. The class given is cell-based. Put shortly:
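Mutant Hepa1c1c7 line (Bp^rc1, defective Ah-receptor pathway) seeded at 10⁴ cells/well for 24 h, then exposed to compound for 48 h; final DMSO ≤0.5%. Cells lysed with 0.8% digitonin/2 mM EDTA. NQO1 read by menadione-driven MTT reduction (NADP, glucose-6-phosphate regenerating system, FAD, pH 7.4), stopped after 5 min with dicoumarol, A590. Activity taken relative to blank and control wells; CD = concentration doubling basal activity; mean ± SD of 3 determinations.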

Series [10] is described as follows: Upregulation of TrxR protein expression in mouse Hepa-1c1c7 cells at 10 uM after 24 hrs by Western blotting relative to control. The class given is functional, cell-based. In outline:
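Hepa1c1c7 cells exposed to compound at 10 µM for 24 h. Digitonin/EDTA lysates (50 µg protein) separated on 15% SDS-PAGE, blotted to nitrocellulose and probed with anti-TrxR antibody. Band intensity compared with untreated control; representative of 3 experiments.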

A short description of series [11]: Cytotoxicity against mouse Hepa-1c1c7 cells assessed as cell survival at 25 uM after 48 hrs by MTT assay. The class given is cell-based. As to conditions: read-out: Activity. Put shortly:
as §3

Series [12] in a line: Induction of NQO1 activity in mouse Hepa-1c1c7 cells at 25 uM after 48 hrs relative to control.
The target in series [13] is T1, CYP1A1. Put plainly: Induction of Ah receptor in mouse Hepa-1c1c7 cells assessed as induction of CYP1A1 activity at 5 uM after 48 hrs by EROD assay relative to control. The class given is cell-based. As to conditions: probe ethoxyresorufin (EROD), read-out: FC. In outline: as §1
Series [14] concerns Hepa-1c1c7. The experiment in a line: Induction of TrxR activity in mouse Hepa-1c1c7 cells at 10 uM after 24 hrs. The class given is cell-based. In outline: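 Hepa1c1c7 cells treated with compound at 10 µM for 24 h. Digitonin/EDTA lysate (25 µg) incubated 20 min at 37 °C with 85 mM HEPES pH 7.6, 0.3 mM insulin, 660 µM NADPH, 2.5 mM EDTA and 5 µM human thioredoxin. Reaction quenched with DTNB in guanidine; A412 read, minus no-thioredoxin background. Fold versus control, mean ± SEM, n = 3.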

Series [15] concerns the target T1, CYP1A1. Described as §4. The class given is cell-based. As to conditions: Hepa-1c1c7 cells, probe ethoxyresorufin (EROD), read-out: FC. Put shortly:
as §1

A short description of series [16]: Induction of NQO1 activity in mouse Hepa-1c1c7 cells at 1 uM after 48 hrs relative to control.
The test system of series [17] is Hepa-1c1c7. The experiment in a line: Increase of Nrf2 protein level in mouse Hepa-1c1c7 cells at 10 uM for 6 hrs Western blotting relative to control. (In general: In western blotting, separated proteins are transferred to a membrane and probed.)

NAD(P)H dehydrogenase [quinone] 1 (Homo sapiens), sequence (P15559 whole entry): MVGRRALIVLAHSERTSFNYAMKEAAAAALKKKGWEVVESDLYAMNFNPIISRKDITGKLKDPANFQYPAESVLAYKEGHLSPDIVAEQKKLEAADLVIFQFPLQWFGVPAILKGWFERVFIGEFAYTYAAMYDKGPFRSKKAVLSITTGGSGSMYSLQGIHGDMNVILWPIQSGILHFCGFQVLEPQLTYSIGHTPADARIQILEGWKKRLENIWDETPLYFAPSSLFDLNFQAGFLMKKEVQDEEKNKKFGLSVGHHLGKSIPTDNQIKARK

Consider `O=C1/C(=C/c2ccccc2O)Oc2cc(O)cc(O)c21`, for which the outcome in [1], in series [3], in series [6] and in series [7] was Active. Further, the fold induction at 48 h, 10 µM in series [2] is 1.1. The fold change (FC) in series [4] turned out to be 2.92. Moreover, the viability at 48 h, 5 µM in series [5] amounted to 102%.

Take `C[S+]([O-])CCCCN=C=S` (stereo unspecified) [SULFORAPHANE]: the Activity in series [8] is on record as 0.92. Further, the result in series [6] and in series [9] was inactive. Also, the result in series [7] was Active.

As for `COc1cc(OC)c2c(c1)O/C(=C\c1ccccc1O)C2=O`, the result in [1], in [10], in series [6] and in [7] was Active. Besides, the fold induction at 48 h, 10 µM in series [2] turned out to be 1.87. Besides, the fold change (FC) in series [4] was determined as 5.28. In series [5], the viability at 48 h, 5 µM was 102%.

Take `O=C1/C(=C/c2ccccc2O)Oc2ccccc21`: the viability at 48 h, 25 µM in series [11] came to 102%. For the same molecule, the fold change (FC) in series [12] was 1.61; in series [4] it was 1.41. The viability at 48 h, 5 µM in series [5] was found to be 110%. Further, the result in [6] and in [14] was inactive. The fold induction at 48 h, 5 µM in [13] came to 1.4.

As to `COc1cc(OC)c2c(c1)O/C(=C\c1ccccc1)C2=O`, the result in series [1], in series [10], in [6] and in series [7] was Active. In series [2], the fold induction at 48 h, 10 µM turned out to be 2.04. Besides, the fold change (FC) in [4] worked out at 7.7. The viability at 48 h, 5 µM in series [5] was 93%.

In the case of `O=c1cc(-c2ccccc2)oc2ccc3ccccc3c12`, the result in series [9] was inactive.

As for `COc1cc(OC)c2c(c1)O/C(=C\c1ccccc1OC)C2=O`, in series [15], the fold induction at 48 h, 1 µM came out at 1.56. Moreover, the viability at 48 h, 5 µM in series [5] came to 82%. In series [16], this molecule gave a fold change (FC) of 2.21.

For the molecule `CC(C)C[C@@H](C=O)NC(=O)[C@H](CC(C)C)NC(=O)[C@H](CC(C)C)NC(=O)OCc1ccccc1` (Cbz-Leu-Leu-Leu-aldehyde), the result in [17] was Active.

As to `COc1cc(OC)c2c(c1)OC(Cc1ccccc1O)C2=O` (stereo unspecified), the fold change (FC) in [4] was determined as 1.55. In addition, in series [5], the viability at 48 h, 5 µM turned out to be 102%. Besides, the outcome in series [6] and in [14] was inactive.
